Test results as given in ChEMBL document CHEMBL2016530, “Synthesis and biological evaluation of pyrethroid insecticide-derivatives as a chemical inducer for Bdnf mRNA expression in neurons” (Bioorg Med Chem, 2012).
Activity calls are given as the source filed them. The calls are words filed in the database; no cut-off is given here.

Key:
Type in all cases: functional
Cortical neurone [1] = test: Increase in BDNF eIV-IX mRNA expression in rat cortical neurons at 10 uM after 3 hrs by RT-PCR analysis
In short: (§1)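 Primary cortical neurons from E17 Sprague–Dawley rat embryos, seeded at 2.5 × 10⁶ cells per polyethylenimine-coated 35 mm dish. Compound added for 3 h (time course 0–24 h at 10 µM). Total RNA extracted with acid guanidine phenol-chloroform and DNase I-treated, then reverse transcribed. Bdnf exon IV-IX mRNA measured by real-time PCR against plasmid standard curves and normalized to Gapdh. Reported as ratio to untreated control; n = 3–4.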

Cortical neurone [2] = test: Increase in BDNF eIV-IX mRNA expression in rat cortical neurons after 3 hrs by RT-PCR analysis; in short: as §1
Cortical neurone [3] = test: Increase in BDNF eIV-IX mRNA expression in rat cortical neurons at 10 uM up to 24 hrs by RT-PCR analysis; in short: as §1
Cortical neurone [4] = test: Increase in BDNF eIV-IX mRNA expression in rat cortical neurons at 10 uM after 3 hrs by RT-PCR analysis in presence of NMDA receptor antagonist APV
Cortical neurone [5] = test: Increase in BDNF eIV-IX mRNA expression in rat cortical neurons at 10 uM after 3 hrs by RT-PCR analysis in presence of ERK1/2 inhibitor U0126
Cortical neurone [6] = test: Increase in BDNF eIV-IX mRNA expression in rat cortical neurons at 10 uM after 3 hrs by RT-PCR analysis in presence of L-type voltage calcium channel blocker nicradipine
Cortical neurone [7] = test: Increase in neurite length in rat cortical neurons at 10 uM after 6 hrs by anti-GFP and anti-MAP2-based fluorescence microscopy
In short: (§2)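 E17 rat cortical neurons GFP-transfected at 4 days in culture, drug-treated for 6 h at day 6, then fixed and stained with anti-GFP/anti-MAP2 and Alexa488/594 secondaries plus DAPI. Under fluorescence microscopy, all neurites arising from the cell body were traced within a 400 µm diameter and their total length measured; n = 3.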

Cortical neurone [8] = test: Increase in BDNF eIV-IX mRNA expression in rat cortical neurons at 10 uM after 3 hrs by RT-PCR analysis in presence of VSSC antagonist TTX
Cortical neurone [9] = test: Increase in BDNF eIV-IX mRNA expression in rat cortical neurons at 10 uM by RT-PCR analysis; settings: TDE = time-dependent effect; in short: as §1
Cortical neurone [10] = test: Increase in neurite crossings in rat cortical neurons at 10 uM after 6 hrs by Sholl analysis
In short: (§3)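 E17 rat cortical neurons transfected with a GFP expression vector by calcium phosphate at 4 days in culture. At day 6, treated for 6 h, then fixed in 4% formaldehyde/4% sucrose and immunostained for GFP and MAP2. Sholl analysis counted neurite intersections with concentric circles of 20–200 µm radius at 20 µm intervals around the cell body. Cells were not preselected; n = 3.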

Cortical neurone [11] = test: Increase in BDNF eIV-IX mRNA expression in rat cortical neurons at 10 uM at 6 hrs by RT-PCR analysis; in short: as §1
Cortical neurone [12] = test: Increase in BDNF eIV-IX mRNA expression in rat cortical neurons at 1 uM after 3 hrs by RT-PCR analysis; in short: as §1
Cortical neurone [13] = test: Increase in neurite length in rat cortical neurons at 1 uM after 6 hrs by anti-GFP and anti-MAP2-based fluorescence microscopy; in short: as §2
Cortical neurone [14] = test: Increase in neurite crossings in rat cortical neurons at 1 uM after 6 hrs by Sholl analysis; in short: as §3

Q: How did the Activity (Cortical neurone [1]) turn out when `CC1(C)[C@H](C(=O)O[C@H](C#CCC(F)(F)F)c2cccc(Oc3ccccc3)c2)[C@@H]1C=C(Br)Br` was run?
A: Active

Q: For `CC1(C)[C@H](C(=O)O[C@H](C#CBr)c2cccc(Oc3ccccc3)c2)[C@@H]1C=C(Br)Br`, which Activity (Cortical neurone [2]) is on record?
A: Dose-dependent effect

Q: What about the Activity (Cortical neurone [1]) of the same molecule?
A: Active

Q: Which Activity (Cortical neurone [2]) does the source give for `CC1(C)[C@H](C(=O)O[C@H](C#CCl)c2cccc(Oc3ccccc3)c2)[C@@H]1C=C(Br)Br` here?
A: Dose-dependent effect

Q: And the Activity (Cortical neurone [1])?
A: Active

Q: With `CCC#C[C@@H](OC(=O)[C@@H]1[C@H](C=C(Br)Br)C1(C)C)c1cccc(Oc2ccccc2)c1` as the molecule, how does the Activity (Cortical neurone [1]) read?
A: Active

Q: How did the Activity (Cortical neurone [3]) turn out when `C#C[C@@H](OC(=O)[C@@H]1[C@H](C=C(Br)Br)C1(C)C)c1cccc(Oc2ccccc2)c1` was run?
A: Active

Q: And the Activity (Cortical neurone [4])?
A: Active

Q: What about the Activity (Cortical neurone [5]) of the same molecule?
A: inactive

Q: And the Activity (Cortical neurone [6])?
A: inactive

Q: And the Activity (Cortical neurone [7])?
A: Active

Q: And the Activity (Cortical neurone [8])?
A: inactive

Q: And the Activity (Cortical neurone [9])?
A: tde

Q: What about the Activity (Cortical neurone [1]) of the same molecule?
A: Active

Q: What about the Activity (Cortical neurone [10]) of the same molecule?
A: Active

Q: What about the Activity (Cortical neurone [11]) of the same molecule?
A: inactive

Q: Which Activity (Cortical neurone [1]) does the source give for `CC#C[C@@H](OC(=O)[C@@H]1[C@H](C=C(Br)Br)C1(C)C)c1cccc(Oc2ccccc2)c1` here?
A: Active

Q: What does the source list for `CC1(C)[C@H](C(=O)O[C@H](C#CI)c2cccc(Oc3ccccc3)c2)[C@@H]1C=C(Br)Br`?
A: Activity (Cortical neurone [2]): Dose-dependent effect; Activity (Cortical neurone [1]): Active

Q: How did the Activity (Cortical neurone [12]) turn out when `CC1(C)[C@H](C(=O)O[C@H](C#N)c2cccc(Oc3ccccc3)c2)[C@@H]1C=C(Br)Br` was run?
A: Active

Q: And the Activity (Cortical neurone [13])?
A: Active

Q: What about the Activity (Cortical neurone [14]) of the same molecule?
A: Active

Q: And the Activity (Cortical neurone [1])?
A: Active
